What was measured:
[1] = target: Coagulation factor VII/tissue factor (Homo sapiens, UniProt P08709); experiment: Inhibition of tissue factor-factor 7a (unknown origin) interaction by chromogenic substrate assay; assay type: protein-complex assay
Outline: (§1)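 Ki from chromogenic substrate assays at 25 °C; n = 2.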

Prothrombin = Prothrombin (Homo sapiens, UniProt P00734); experiment: Inhibition of thrombin (unknown origin) by chromogenic substrate assay; outline: as §1
Coagulation factor X = Coagulation factor X (Homo sapiens, UniProt P00742); experiment: Inhibition of factor-10a (unknown origin) by chromogenic substrate assay; outline: as §1
Plasma [2] = experiment: Anticoagulant activity in factor 7 deficient human plasma assessed as concentration required to prothrombin time; assay type: functional
Homo sapiens [3] = species on record: Homo sapiens; experiment: Selectivity ratio of Ki for trypsin (unknown origin) to Ki for tissue factor-factor 7a (unknown origin) interaction
Homo sapiens [4] = species on record: Homo sapiens; experiment: Selectivity ratio of Ki for factor-10a (unknown origin) to Ki for tissue factor-factor 7a (unknown origin) interaction
Homo sapiens [5] = species on record: Homo sapiens; experiment: Selectivity ratio of Ki for factor-11a (unknown origin) to Ki for tissue factor-factor 7a (unknown origin) interaction
Homo sapiens [6] = species on record: Homo sapiens; experiment: Selectivity ratio of Ki for plasma kallikrein (unknown origin) to Ki for tissue factor-factor 7a (unknown origin) interaction
Homo sapiens [7] = species on record: Homo sapiens; experiment: Selectivity ratio of Ki for factor-9a (unknown origin) to Ki for tissue factor-factor 7a (unknown origin) interaction
Homo sapiens [8] = species on record: Homo sapiens; experiment: Selectivity ratio of Ki for thrombin (unknown origin) to Ki for tissue factor-factor 7a (unknown origin) interaction
Plasma [9] = experiment: Fraction unbound in human plasma; assay type: ADME, cell-free

Chain of Coagulation factor VII/tissue factor (P08709 61-212 limits assumed): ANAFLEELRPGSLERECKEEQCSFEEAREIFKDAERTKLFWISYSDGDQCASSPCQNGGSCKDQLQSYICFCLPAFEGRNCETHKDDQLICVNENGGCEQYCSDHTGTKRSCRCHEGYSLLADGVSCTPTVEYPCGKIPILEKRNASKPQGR
Chain of Coagulation factor VII/tissue factor (P08709 213-466 limits assumed): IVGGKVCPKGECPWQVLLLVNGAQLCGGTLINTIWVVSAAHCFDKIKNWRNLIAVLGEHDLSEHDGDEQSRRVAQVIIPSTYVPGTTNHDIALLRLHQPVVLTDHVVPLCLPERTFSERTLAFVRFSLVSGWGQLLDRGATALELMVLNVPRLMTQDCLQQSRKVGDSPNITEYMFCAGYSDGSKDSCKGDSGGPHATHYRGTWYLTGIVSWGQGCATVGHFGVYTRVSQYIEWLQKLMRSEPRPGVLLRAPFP
Chain of Coagulation factor VII/tissue factor (P13726 33-295 partner limits assumed): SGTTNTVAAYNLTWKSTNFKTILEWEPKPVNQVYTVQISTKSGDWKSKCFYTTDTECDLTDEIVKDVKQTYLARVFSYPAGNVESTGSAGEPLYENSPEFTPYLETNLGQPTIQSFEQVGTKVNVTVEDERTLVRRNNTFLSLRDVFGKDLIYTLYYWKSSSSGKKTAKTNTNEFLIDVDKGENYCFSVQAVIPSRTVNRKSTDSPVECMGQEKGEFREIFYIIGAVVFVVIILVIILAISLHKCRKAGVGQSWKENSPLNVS
Chain of Coagulation factor X (P00742 41-179 limits assumed): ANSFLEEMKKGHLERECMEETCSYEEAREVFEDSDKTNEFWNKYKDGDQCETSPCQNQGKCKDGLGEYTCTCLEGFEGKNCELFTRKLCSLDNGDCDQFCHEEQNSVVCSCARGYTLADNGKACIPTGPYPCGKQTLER
Chain of Coagulation factor X (P00742 235-488 limits assumed): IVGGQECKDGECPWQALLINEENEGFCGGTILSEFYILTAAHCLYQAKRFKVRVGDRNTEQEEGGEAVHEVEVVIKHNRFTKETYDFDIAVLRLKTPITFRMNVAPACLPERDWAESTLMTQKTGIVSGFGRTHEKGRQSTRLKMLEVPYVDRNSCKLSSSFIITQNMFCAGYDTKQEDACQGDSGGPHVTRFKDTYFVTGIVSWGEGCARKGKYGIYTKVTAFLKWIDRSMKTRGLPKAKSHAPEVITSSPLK

Compound | Ki [1] | Ki (Prothrombin) | Ki (Coagulation factor X) | other results
CC(C)(C)OC(=O)CNc1nc(Cl)c2n(c1=O)[C@H](C(=O)NCc1ccc(C(=N)N)cc1)CC2(C)C | 132 nM | 32 nM |  | 
CC(C)CNc1nc(Cl)c2n(c1=O)[C@H](C(=O)NCc1ccc(C(=N)N)cc1)CC2(C)C | 43 nM | 220 nM | > 15000 nM | 
C[C@@]1(CO)C[C@@H](C(=O)NCc2ccc(C(=N)N)cc2)n2c1c(Cl)nc(NC1CCC1)c2=O | 72 nM | > 15000 nM | > 15000 nM | 
C[C@@]1(C(=O)NCc2ccccc2)C[C@@H](C(=O)NCc2ccc(C(=N)N)cc2)n2c1c(Cl)nc(NC1CCC1)c2=O | 560 nM | > 15000 nM | 3700 nM | 
CCC1(CC)C[C@@H](C(=O)NCc2ccc3c(N)nccc3c2)n2c1c(Cl)nc(NC1CCC1)c2=O | 360 nM |  |  | 
CNC(=O)[C@]1(C)C[C@@H](C(=O)NCc2ccc(C(=N)N)cc2)n2c1c(Cl)nc(NC1CCC1)c2=O | 2100 nM | > 15000 nM | 1100 nM | 
CCCNc1cnc2n(c1=O)[C@H](C(=O)NCc1ccc(C(=N)N)cc1)C[C@@]2(C)CC | 150 nM | 2100 nM | > 15000 nM | 
CCCNc1cnc2n(c1=O)[C@H](C(=O)NCc1ccc(C(=N)N)cc1)CC2(CCC)CCC | 620 nM | 1200 nM | 3600 nM | 
CCC1(CC)C[C@@H](C(=O)NCc2ccc3c(N)noc3c2)n2c1c(Cl)nc(NC1CCC1)c2=O | 1900 nM |  |  | 
COCC(C)Nc1nc(Cl)c2n(c1=O)[C@H](C(=O)NCc1ccc(C(=N)N)cc1)CC2(C)C (stereo partly specified) | 130 nM |  |  | 
CC1(C)C[C@@H](C(=O)NCc2ccc(C(=N)N)cc2)n2c1c(Cl)nc(NC1CCC1)c2=O | 23 nM | 200 nM | > 15000 nM | 
CCCC1(CCC)C[C@@H](C(=O)NCc2ccc(C(=N)N)cc2)n2c1c(Cl)nc(NC1CCC1)c2=O | 28 nM | 170 nM | 550 nM | 
CC(Nc1nc(Cl)c2n(c1=O)[C@H](C(=O)NCc1ccc(C(=N)N)cc1)CC2(C)C)C(C)(C)C (stereo partly specified) | 84 nM |  |  | 
N=C(N)c1ccc(CNC(=O)[C@@H]2CC3(CCCC3)c3c(Cl)nc(NC4CCC4)c(=O)n32)cc1 | 99 nM | 78 nM | > 15000 nM | 
CCCNc1cnc2n(c1=O)[C@H](C(=O)NCc1ccc(C(=N)N)cc1)CC2 | 186 nM | 150 nM | > 15000 nM | 
CC1(C)C[C@@H](C(=O)NCc2ccc(C(=N)N)cc2)n2c1c(Cl)nc(NC1CCCC1)c2=O | 60 nM | 160 nM | > 15000 nM | 

Compound | Ki [1] | Ki (Prothrombin) | Ki (Coagulation factor X) | other results
CCC[C@]1(C)C[C@@H](C(=O)NCc2ccc(C(=N)N)cc2)n2c1c(Cl)nc(NC1CCC1)c2=O | 23 nM | 36 nM | 1000 nM | 
CCCNc1cnc2n(c1=O)[C@H](C(=O)NCc1ccc(C(=N)N)cc1)CC2(C)C | 290 nM | 1800 nM | > 15000 nM | 
CC1(C)C[C@@H](C(=O)NCc2ccc(C(=N)N)cc2)n2c1c(Cl)nc(NC1(CO)CCCC1)c2=O | 70 nM | 380 nM | > 15000 nM | 
C=CC[C@]1(C)C[C@@H](C(=O)NCc2ccc(C(=N)N)cc2)n2c1c(Cl)nc(NC1CCC1)c2=O | 5.8 nM | 220 nM | 650 nM | 
CCC[C@@]1(C)C[C@@H](C(=O)NCc2ccc(C(=N)N)cc2)n2c1c(Cl)nc(NC1CCC1)c2=O | 21 nM | 110 nM | 2200 nM | 
Cc1ccc(CNc2nc(Cl)c3n(c2=O)[C@H](C(=O)NCc2ccc(C(=N)N)cc2)CC3(C)C)o1 | 190 nM |  |  | 
CC1(C)C[C@@H](C(=O)NCc2ccc(C(=N)N)cc2)n2c1c(Cl)nc(NC1CC1)c2=O | 37 nM | 360 nM | > 15000 nM | 
CCCNc1cnc2n(c1=O)[C@H](C(=O)NCc1ccc(C(=N)N)cc1)CC2(CC)CC | 75 nM | 5200 nM | 12000 nM | 
CNc1nc(Cl)c2n(c1=O)[C@H](C(=O)NCc1ccc(C(=N)N)cc1)CC2(C)C | 24 nM | 230 nM | > 15000 nM | 
CCC1(CC)C[C@@H](C(=O)NCc2ccc(CN)cc2)n2c1c(Cl)nc(NC1CCC1)c2=O | 300 nM |  |  | 
N=C(N)c1ccc(CNC(=O)[C@@H]2CCc3c(Cl)nc(NC4CCC4)c(=O)n32)cc1 | 30 nM | 35 nM | > 15000 nM | 
CC(C)Nc1nc(Cl)c2n(c1=O)[C@H](C(=O)NCc1ccc(C(=N)N)cc1)CC2(C)C | 17 nM | 130 nM | > 15000 nM | 
CC1(C)C[C@@H](C(=O)NCc2ccc(C(=N)N)cc2)n2c1c(Cl)nc(NCC1CCCCC1)c2=O | 76 nM | 220 nM | > 15000 nM | 
CCNc1nc(Cl)c2n(c1=O)[C@H](C(=O)NCc1ccc(C(=N)N)cc1)CC2(C)C | 19 nM | 260 nM | > 15000 nM | 
CC(C)(C)Nc1nc(Cl)c2n(c1=O)[C@H](C(=O)NCc1ccc(C(=N)N)cc1)CC2(C)C | 68 nM | 220 nM | 2800 nM | 
CCC1(CC)C[C@@H](C(=O)NCc2ccc(C(=N)N)cc2)n2c1c(Cl)nc(NC1CCC1)c2=O | 7.3 nM | 210 nM | 3300 nM | Activity (Plasma [2]): 5.6 µM; Ratio Ki (Homo sapiens [3]): < 3; Ratio Ki (Homo sapiens [4]): > 160; Ratio Ki (Homo sapiens [5]): > 160; Ratio Ki (Homo sapiens [6]): < 3; Ratio Ki (Homo sapiens [7]): > 160; Ratio Ki (Homo sapiens [8]): 30; Cp(f) (Plasma [9]): 6.8%
